The values that follow come from ChEMBL document CHEMBL1138849, “5-substituted tetrazoles as bioisosteres of carboxylic acids. Bioisosterism and mechanistic studies on glutathione reductase inhibitors as antimalarials” (J Med Chem, 2004).

Compound in data set [1]: N[C@@H](CCC(=O)N[C@@H](CSSC[C@H](NC(=O)CC[C@H](N)C(=O)O)C(=O)NCC(=O)O)C(=O)NCC(=O)O)C(=O)O
The experiment in a line: Inhibitory concentration against glutathione reductase (In presence of NADPH). As to conditions: Plasmodium falciparum.

Substrate in data set [2]: CC1=CC(=O)c2ccccc2C1=O
The experiment in a line: Michaelis-Menten constant against Plasmodium falciparum glutathione reductase. Summed up: (§1)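 Recombinant human or P. falciparum GR run as a quinone reductase without GSSG. Mix: 100 mM phosphate pH 7.0, 200 mM KCl, 100 μM NADPH, 1% DMSO, enzyme, and naphthoquinone at 10 levels from 10 to 400 μM. NADPH oxidation read at 340 nm (ε 6.22 mM⁻¹ cm⁻¹). Steady-state rates fitted to Michaelis–Menten by nonlinear regression to give Km and Vmax; kcat and kcat/Km calculated.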

Substrate in data set [3]: CC1=CC(=O)c2ccccc2C1=O
The experiment in a line: Michaelis-Menten constant against human glutathione reductase. Summed up: as §1

B1: Glutathione reductase (Plasmodium falciparum 3D7), O15770 (protein)
chain: MYKHRYFHFFFFFFFFLVSTKIIRSFTFLNNNTNLSNPVYFKKKANMVYDLIVIGGGSGGMAAARRAARHNAKVALVEKSRLGGTCVNVGCVPKKIMFNAASVHDILENSRHYGFDTKFSFNLPLLVERRDKYIQRLNNIYRQNLSKDKVDLYEGTASFLSENRILIKGTKDNNNKDNGPLNEEILEGRNILIAVGNKPVFPPVKGIENTISSDEFFNIKESKKIGIVGSGYIAVELINVIKRLGIDSYIFARGNRILRKFDESVINVLENDMKKNNINIVTFADVVEIKKVSDKNLSIHLSDGRIYEHFDHVIYCVGRSPDTENLNLEKLNVETNNNYIVVDENQRTSVNNIYAVGDCCMVKKSKEIEDLNLLKLYNEETYLNKKENVTEDIFYNVQLTPVAINAGRLLADRLFLKKTRKTNYKLIPTVIFSHPPIGTIGLSEEAAIQIYGKENVKIYESKFTNLFFSVYDIEPELKEKTYLKLVCVGKDELIKGLHIIGLNADEIVQGFAVALKMNATKKDFDETIPIHPTAAEEFLTLQPWMK
In the case of B1, the Km (as a rule, the concentration of substrate that gives half-maximal velocity) in data set [1] was found to be 115 µM; in data set [2], 82.2 µM.

B2: Glutathione reductase, mitochondrial (Homo sapiens), P00390 (protein)
chain: MALLPRALSAGAGPSWRRAARAFRGFLLLLPEPAALTRALSRAMACRQEPQPQGPPPAAGAVASYDYLVIGGGSGGLASARRAAELGARAAVVESHKLGGTCVNVGCVPKKVMWNTAVHSEFMHDHADYGFPSCEGKFNWRVIKEKRDAYVSRLNAIYQNNLTKSHIEIIRGHAAFTSDPKPTIEVSGKKYTAPHILIATGGMPSTPHESQIPGASLGITSDGFFQLEELPGRSVIVGAGYIAVEMAGILSALGSKTSLMIRHDKVLRSFDSMISTNCTEELENAGVEVLKFSQVKEVKKTLSGLEVSMVTAVPGRLPVMTMIPDVDCLLWAIGRVPNTKDLSLNKLGIQTDDKGHIIVDEFQNTNVKGIYAVGDVCGKALLTPVAIAAGRKLAHRLFEYKEDSKLDYNNIPTVVFSHPPIGTVGLTEDEAIHKYGIENVKTYSTSFTPMYHAVTKRKTKCVMKMVCANKEEKVVGIHMQGLGCDEMLQGFAVAVKMGATKADFDNTVAIHPTSSEELVTLR
For the protein B2, in data set [3], the Km is 31.2 µM.
